# This excerpt belongs to a sample that is enriched for hits.
# CHOP inhibitor: blocks CHOP induction under ER stress | CHO-K1 CHOP-promoter luciferase, tunicamycin-induced, 15-18 h | 3.8% of 220,000 active | AID 2732 | inhibition, % at 10 µM;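 active = compounds that reduced the stress-induced luciferase reporter signal by more than about 70% of percent inhibition, limit read from the data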;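 note: 0% = tunicamycin plus vehicle and 100% = wells without tunicamycin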
# p-CIP stab down: compounds decreasing mouse p/CIP protein stability; F442A p/CIP-EGFP cells, EGFP fluorescence, 16 h; decrease of EGFP signal, % at 10 µM; 0.01% of 290,000 active; AID 1984;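 active = EGFP signal decrease of at least 30% at 10 µM or well 3 SD below plate mean, unless failing retest; inactive = the rest, including hits failing retest or dose response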
# XBP1 UPR activ: activators of adaptive arm of unfolded protein response (XBP1); CHO-XBP1 luciferase reporter, IRE1-XBP1 UPR activation, luminescence; percent of tunicamycin response, DMSO as zero; 0.33% of 330,000 active; AID 463104; activation, % at 20 µM;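 active = versus positive control, 20 µM dose yields 30% or more activation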;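 note: 100% = tunicamycin at 10 µg/mL and 0% = DMSO only wells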
#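 Test system: CHO-XBP1 luciferase reporter cells | Buffer or medium: Serum-containing F12 medium, 10% FBS | Schedule: 6 h compound exposure at 37 °C, 5% CO2 | Detection: Steady-Glo luciferase glow luminescence, 10 min after reagent addition | Read-out basis: Activation, % of tunicamycin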
# Dynein transport: dynein cargo transport inhibition | 3617.4 mouse cells, GR-EGFP nuclear translocation imaging; test concentration mostly 20 µM; stimulated with dexamethasone, 1 µM; hits give low values | z-score, hits read low | 0.47% of 220,000 active | AID 1381;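 active = plate z-score of nuclear minus cytoplasmic receptor signal below a set negative limit, without overly bright fluorescence or cell loss, cut at about -3.5 in these data, passing the limit was not always enough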;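 note: z-score of nuclear minus cytoplasmic ring GR-EGFP intensity difference per well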
#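 Schedule: 48 h induction, then 1 h compound, then 30 min agonist, 37 °C. Buffer or medium: tetracycline-free induction medium containing charcoal-stripped FBS. Reagent: 1.0 µM final dexamethasone stimulus. Evaluation: nuclear versus cytoplasmic GR-EGFP signal, averaged per well. Signal: high-content fluorescence imaging after fixation.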
# B2AR ag: human beta-2 adrenergic receptor agonism by FAP; Am2.2-beta2AR cells, FAP receptor internalization, flow cytometry; 0.43% of 340,000 active; response, % (concentration not given with the values);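 active = response above a set limit, near 3 SD of response in nonfluorescent compounds, cut at about 42% in these data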
# Target sequence (P07550 whole entry, looked up): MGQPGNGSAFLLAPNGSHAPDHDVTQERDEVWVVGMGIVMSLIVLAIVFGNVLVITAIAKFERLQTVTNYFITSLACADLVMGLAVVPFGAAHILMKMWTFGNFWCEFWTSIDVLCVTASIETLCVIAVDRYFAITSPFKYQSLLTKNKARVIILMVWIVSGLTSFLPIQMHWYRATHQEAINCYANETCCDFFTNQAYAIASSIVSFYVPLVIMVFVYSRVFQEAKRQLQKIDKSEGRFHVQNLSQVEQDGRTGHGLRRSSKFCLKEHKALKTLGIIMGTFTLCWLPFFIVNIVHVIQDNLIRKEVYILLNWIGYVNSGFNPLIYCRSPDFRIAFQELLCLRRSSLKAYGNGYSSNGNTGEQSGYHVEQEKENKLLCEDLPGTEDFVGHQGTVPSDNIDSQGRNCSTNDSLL
# UPR CHOP act: apoptotic UPR (CHOP) activation; CHO-CHOP luciferase reporter, luminescence; percent of tunicamycin response over DMSO baseline; activation, % at 10 µM; 0.34% of 330,000 active;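 active = at 10 µM dose, activation of 40% or more, normalized to positive control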;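 note: 100% = tunicamycin at 10 µg/mL and 0% = DMSO alone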
#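 Test system: CHO-CHOP cells, stable luciferase reporter of PERK-eIF2a-CHOP signalling | Quantity: 500 CHO-CHOP cells per well | Buffer or medium: F12 plus 10% serum | Compound dosing: 10 µM single point, 0.5% DMSO | Schedule: 6 h compound treatment, 37 °C | Signal: Luciferase luminescence | Control set: Tunicamycin high control, DMSO low control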
# Active calls of the source: *; / = not tested or not shown; ! = not active in a repeat.
SMILES,CHOP inhibitor,p-CIP stab down,XBP1 UPR activ,Dynein transport,B2AR ag,UPR CHOP act
O=C(CCS(=O)(=O)c1ccccc1)Nc1cccc2c1C(=O)NC2=O,4.1,15.1,1.4,-0.683,-18.9,0.6
COc1ccc(/C=C2\SC(=S)N(Cc3cccnc3)C2=O)cc1C,88.2*,-18.4,1.1,-0.264,10.2,3.0
O=C(CC12CC3CC(CC(C3)C1)C2)NCC(=O)N1CCc2ccccc2C1,11.6,-22.8,-1.4,0.711,-6.6,-1.5
Cc1cc(Br)ccc1NC(=O)CN(C)C(=O)COc1cccc2c1OC(C)(C)C2,/,/,-1.6,/,2.9,-0.5
CCN1C(=O)C(O)(CC(=O)/C=C/C=C/c2ccccc2)c2ccccc21 (stereo unspecified),-15.4,-10.3,-0.8,-2.64,10.2,1.5
O=C1C2C3C=CC(C3=C3CCCCC3)C2C(=O)N1Cc1ccccc1 (stereo unspecified),86.2*,-9.4,-3.0,-0.806,-12.3,0.8
COc1ccc(-c2nc(-c3ccccn3)no2)cc1,100.7*,-33.6,-5.3,-0.5,-22.0,-10.1
Nc1cc(N)nc(SCC(=O)NCCC2=CCCCC2)n1,/,/,-0.2,/,6.5,-0.3
Cc1ccc(NC(=O)c2cnccn2)nc1,/,-8.4,-2.5,/,-0.1,4.4
CC(C)C(C)NC(=O)CSc1nnc(-c2c[nH]c3ccccc23)o1 (stereo unspecified),13.0,8.0,-2.4,0.408,5.5,4.0
CCCCCCCCNC(=S)NCCN1CCCCC1,20.5,10.7,/,-0.19,31.4,/
COC(=O)C1=C(O)/C(=C\c2ccc(CNS(=O)(=O)c3ccccc3)o2)N=C1C,-31.8,-3.9,-4.0,0.161,-2.2,0.3
CC1(C)CC(C)(O)P(=O)(c2ccccc2)O1 (stereo unspecified),-3.4,-17.4,-0.3,1.38,16.3,-2.5
CCN(CC(=O)Nc1sc2c(c1C#N)CCC(C)C2)Cc1nc2ccccc2c(=O)[nH]1 (stereo unspecified),52.1,4.7,-4.0,1.26,-10.9,-0.4
O=C(N/N=C/c1cc([N+](=O)[O-])ccc1O)c1c[nH]c2ccccc12,80.7*,0.8,-0.8,-0.241,1.6,-1.2
COc1cc(-c2noc(C)c2C#Cc2ccccn2)cc(OC)c1OC,/,5.3,9.0,/,-11.6,-0.5
O=c1[nH]c(NC2CCN(S(=O)(=O)c3ccccc3C(F)(F)F)CC2)nc2c1CCCC2,/,-5.0,-3.6,/,18.1,5.7
O=C(CSc1nncs1)Nc1ccc(N2CCCCC2)cc1,/,/,0.1,/,-3.6,2.4
COc1ccc(C)cc1NC(=O)Nc1ccncc1,/,-16.2,-2.9,/,-5.3,2.1
CCCCCCOc1ccc(NC(=O)CC2C(=O)N(CC)C(=S)N2Cc2ccco2)cc1 (stereo unspecified),91.2*,0.4,0.6,1,-7.0,3.7
Cc1cc(C)c(C(=O)c2ccc(C(=O)N(C(C)C)C(C)C)cc2)c(C)c1,93.9*,-9.3,-2.1,-0.725,3.7,-1.4
CC(C)CC(=O)NC(c1cccs1)c1ccc2cccnc2c1O (stereo unspecified),79.0*,-10.6,-0.1,0.762,6.8,5.2
CCCCOc1ccc(C(=O)N/N=C/c2ccc(OCCN3CCCCC3)c(OC)c2)cc1,29.5,-6.3,-1.2,1,43.3*,3.0
CCCCn1c(-c2csc3c2CCC(C)C3)n[nH]c1=S (stereo unspecified),83.9*,-0.9,0.9,0.143,-3.9,-2.2
O=C(CSc1nnc(-c2c[nH]c3ccccc23)o1)N(Cc1ccccc1)c1ccc(F)cc1,71.5*,-0.7,7.8,-0.586,3.4,1.2
SMILES,CHOP inhibitor,p-CIP stab down,XBP1 UPR activ,Dynein transport,B2AR ag,UPR CHOP act
Cc1ccc2nc(-c3ccc(NC(=O)Cc4cccs4)cc3)[nH]c2c1,79.4*,-10.6,4.4,-0.498,11.3,3.6
C=CCn1c(=O)c2ccccc2n2c(SCC(=O)/C(C#N)=C(\C)N)nnc12,1.1,4.4,4.4,-0.384,65.1*!,1.6
C=CCNC(=S)NNc1nc(Nc2ccccc2)nc(N2CCCCC2)n1,73.9*,-11.6,-0.9,-0.933,-9.1,5.4
COc1ccc2[nH]c(=O)c(CNc3cccc(C)c3)cc2c1,72.9*,-17.8,-0.1,1.5,-5.1,5.4
COC(=O)Cc1[nH]n(-c2nc3ccccc3s2)c(=O)c1C(C)=Nc1ccc(C)cc1,107.2*,-25.8,-12.9,0.173,-5.6,-9.8
Cc1ccc(-c2cc(N)n3nc(-c4ccc(C)cc4)cc3n2)cc1,74.3*,2.0,-2.0,-0.593,-7.7,0.0
CCN(CC)CCN(Cc1cc2cc(C)ccc2[nH]c1=O)C(=O)Nc1ccccc1OC,1.3,0.1,-5.1,-0.471,3.6,-4.1
CCOc1ccc2nc(SCC(=O)c3ccccc3)sc2c1,93.5*,-5.3,4.8,-0.548,4.4,1.8
CCOc1ccc2nc(N3C(=O)/C(=C/c4ccc(Cl)cc4)NC3=S)sc2c1,104.6*,0.0,/,1.39,13.9,/
O=C(O)CC/C(=N/NC(=O)c1ccc(-c2ccccc2)cc1)c1ccccc1,/,-1.9,-3.8,/,2.9,-0.3
CC(C)Oc1ccccc1/C=N/Nc1ccccc1[N+](=O)[O-],75.9*,-7.3,-2.0,-0.696,3.9,1.4
CN(C(=O)N1CCN(c2ccccn2)CC1)c1ccccc1,-10.5,-1.7,-1.8,0.215,-7.7,-1.8
O=Nc1c(O)n(Cc2c(Cl)cccc2Cl)c2ccccc12,90.6*,-17.3,-0.2,-0.656,7.2,0.3
O=C(COC(=O)CCNS(=O)(=O)c1ccccc1)NC(=O)c1ccccc1,/,/,-1.6,/,-3.4,-0.9
CCOc1ccc(C(=O)NCc2ccccc2OC)cc1,21.1,-13.6,-2.7,1.06,0.5,4.3
CCC(C)(C)NC(=O)C(OC(=O)c1cc2sccc2n1C)c1ccc(OC)cc1 (stereo unspecified),79.3*,7.6,-7.3,0.398,-1.9,-0.4
O=C(NC(=S)Nc1ccc(Br)cn1)c1cncc(Br)c1,80.6*,-9.9,6.8,-0.0559,-8.2,2.3
CCC(C)(C(=O)NC1CCCCC1)N(C(=O)C1CCC(=O)N1)c1ccc(C)cc1 (stereo unspecified),71.1*,0.6,-0.5,-0.967,-2.8,-0.3
O=C1c2ccccc2C(=O)N1SC1CCCCC1,71.6*,-4.9,-6.8,-1.25,-2.1,-4.8
O=C(/C=C/c1ccco1)Nc1ccc(-c2nc3ccccc3[nH]2)cc1,95.6*,-14.6,/,-0.185,-1.0,/
O=C1NN=C(c2ccc(Cl)cc2)CC1c1cccc(Br)c1 (stereo unspecified),78.5*,3.0,-1.3,0.021,-1.7,0.5
CCc1ccc(N(CC(=O)Nc2nc3ccc(C)cc3s2)S(=O)(=O)c2c(C)noc2C)cc1,82.6*,-4.9,4.6,-1.24,6.9,1.1

# Source: PubChem BioAssay (several laboratories)
